Source: PubChem BioAssay
H69AR growth 86K: growth inhibitors of human H69AR lung tumor cells; H69AR lung tumor viability, ATP luminescence, 72 h; stronger effect = lower value; viability, % at 10 µM; actives 6% (n = 85,000);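 active = viability at or below 40%; inactive = viability above 40%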;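 note: multidrug resistant small cell line overexpressing MRP-1 efflux transporter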
Lung fibro prol: blocks proliferation of human lung fibroblasts; LL 47 human lung fibroblast viability, ATP luminescence; stronger effect = lower value; viability, % at 10 µM; actives 1.1% (n = 85,000); AID 719;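 active = viability at or below 50% in the single dose screen; inactive = viability above 50%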;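 note: compound exposure lasted 72 h before the ATP readout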
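test system = LL 47 human lung fibroblasts | amount = 1,150 fibroblasts seeded per well | medium = 15% FBS in IMEM | times = overnight cell rest, 72 h compound treatment at 37 °C | measured by = CellTiter-Glo luminescence measuring cellular ATP | read-out = viability percentage against median untreated-cell control | benchmarks = cell-only wells, no compound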
Calb biofilm kill: kills Candida albicans biofilms | C. albicans biofilm + clotrimazole, Alamar Blue | inhibition, % at 6 µM | actives 0.14% (n = 85,000);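 active = inhibition above 20%; inactive = inhibition below 20%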;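 note: preformed 24 hr biofilms exposed to compound for 48 hr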
HUVEC prolif 384: human endothelial cell proliferation inhibition; HUVEC proliferation, CellTiter-Glo luminescence, 72 h; stronger effect = lower value; viability, % at 10 µM (by protocol); actives 1.1% (n = 86,000); AID 648;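 active = viability at or below 30%; inactive = viability above 30%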
HCT116 PTEN-null: growth suppressors of cells with PTEN tumor suppressor deletion. HCT116 PTEN-null viability, CellTiter-Glo, 60 h; stronger effect = lower value. viability, % at 10 µM. actives 1.2% (n = 140,000). AID 827;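 active = viability at or below a set limit, 4 SD under the median of all tested compounds, cut at about 3.7% in these data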;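 note: PTEN knockout HCT116 line with beta catenin targeted HCT116 as companion control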
HCT116 bCat-KO: beta-catenin-lacking colon tumor cell growth suppression; viability, % at 10 µM; actives 1.5% (n = 140,000); HCT116 beta-catenin knockout viability, CellTiter-Glo, 60 h; stronger effect = lower value; AID 818;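 active = viability at or under a set limit, the compound median less 4 SD, cut at about 6% in these data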
Large screens that a line does not name were inactive. This excerpt belongs to a sample that is enriched for hits.

Cc1cc(Nc2ccccc2)nn1C(=O)c1ccc(Br)cc1	H69AR growth 86K 29
CCCc1nc(SCC(=O)N2CCCC2)c2ccccc2n1	H69AR growth 86K 38
O=C(c1ccco1)N1CCN(C(c2coc3ccc(Cl)cc3c2=O)c2nnnn2C2CCCC2)CC1 (stereo not given)	H69AR growth 86K 14 (no result: HCT116 PTEN-null, HCT116 bCat-KO)
COc1ccc(C(=O)/C=C/c2ccc(OC)c(CN3CCOCC3)c2)cc1	none (no result: H69AR growth 86K, Lung fibro prol, Calb biofilm kill, HUVEC prolif 384)
CC1(C)C(=O)OC(c2cccs2)C(C)(C)C1=O (stereo not given)	none
CCC(Sc1nc2sc(C(=O)OC)c(C)c2c(=O)n1N)C(=O)N(CC)CC (stereo not given)	H69AR growth 86K 18.8
O=C(CSc1cn(CCNC(=O)c2cccs2)c2ccccc12)NC1CCCC1	none
Cc1cc(NC(=O)CSc2nc(C3CC3)nc3sc(C)c(C)c23)no1	H69AR growth 86K 24
COc1ccc(/C=N/Nc2cc(C)nc(-n3nc(C)cc3C)n2)c(OC)c1	HCT116 PTEN-null 2.4, HCT116 bCat-KO 2.6 (no result: H69AR growth 86K, Lung fibro prol, Calb biofilm kill, HUVEC prolif 384)
Cn1c(-c2sc3cc(C(F)(F)F)cnc3c2-c2cccnc2)n[nH]c1=S	H69AR growth 86K 32
CCCCN(C(=O)CN1CCOCC1)c1c(N)n(CC(C)C)c(=O)[nH]c1=O	none (no result: H69AR growth 86K, Lung fibro prol, Calb biofilm kill, HUVEC prolif 384)
CCNc1ccc(Br)cc(C(=O)/C=C/c2ccccc2Cl)c1=O	H69AR growth 86K 2.0, Lung fibro prol 40, HUVEC prolif 384 7.6 (no result: HCT116 PTEN-null, HCT116 bCat-KO)
Cc1[nH]c2ccccc2c1/C=N/Nc1nc(Nc2ccc(F)cc2)nc(N2CCOCC2)n1	HCT116 PTEN-null 3.6, HCT116 bCat-KO 5.8 (no result: H69AR growth 86K, Lung fibro prol, Calb biofilm kill, HUVEC prolif 384)
Cc1cnnc2ccc3c(no[n+]3[O-])c12	H69AR growth 86K 33
O=C(CCn1c(=S)[nH]c2ccccc2c1=O)N1CCN(c2ccccn2)CC1	none (no result: HCT116 PTEN-null, HCT116 bCat-KO)
O=C(NC1(C(F)(F)F)NC(=O)N(c2ccc(F)cc2)C1=O)c1cccs1 (stereo not given)	none (no result: H69AR growth 86K, Lung fibro prol, Calb biofilm kill, HUVEC prolif 384)
CCc1ccc(OCC(=O)Nc2ccc(S(=O)(=O)N3CCCC3)cc2)c(Br)c1	H69AR growth 86K 30
COc1ccc(NC(=S)NNC(=O)c2nnn(-c3ccccc3)c2C)cc1	none (no result: H69AR growth 86K, Lung fibro prol, Calb biofilm kill, HUVEC prolif 384)
O=c1cc(CSc2ccc(S(=O)(=O)N3CCCCC3)cn2)nc2sccn12	none
CC(C(=O)NC1CCCC1)N(C(=O)c1ccc(-c2ccccc2)[nH]1)c1ccccc1F (stereo not given)	none (no result: H69AR growth 86K, Lung fibro prol, Calb biofilm kill, HUVEC prolif 384)
CCC(c1nnnn1Cc1ccco1)N(CCc1ccccc1)Cc1cc2cc(C)ccc2[nH]c1=O (stereo not given)	H69AR growth 86K 22 (no result: HCT116 PTEN-null, HCT116 bCat-KO)
COc1cc(NC(=O)c2cccs2)c(C(=O)OCC(=O)NC(=O)NC(C)(C)C)cc1OC	none
O=C([C@H](O)c1ccccc1)N1CCC[C@H]1CO	none (no result: H69AR growth 86K, Lung fibro prol, Calb biofilm kill, HUVEC prolif 384)
Cc1cccc(-n2nnnc2SC(C)C(=O)NCCC2=CCCCC2)c1 (stereo not given)	H69AR growth 86K 35
COc1cccc(-c2nc(CS(=O)(=O)CC(=O)Nc3cc(C)ccc3C)c(C)o2)c1	H69AR growth 86K 20
COc1cc(OC)cc(C(C(=O)NC2CCCCC2)N(C(=O)c2ccno2)c2ccccc2)c1 (stereo not given)	none
CCCCOC(=O)n1c(=O)oc2ccccc21	none
CCCCCSc1nc2c(cnn2-c2ccccc2)c(=O)[nH]1	H69AR growth 86K 26.5
Cc1cc(NC(=O)CSc2nc(CCC3CCCC3)nc3ccccc23)no1	none (no result: H69AR growth 86K, Lung fibro prol, Calb biofilm kill, HUVEC prolif 384)
NS(=O)(=O)c1ccc(CCNC(=O)NC2(C(F)(F)F)Oc3ccccc3O2)cc1	H69AR growth 86K 20
COC(=O)Nc1sc2c(c1C(=O)NCc1ccco1)CCC2	H69AR growth 86K 39
CCCCNC(=O)C(CC)Sc1nc2sc(C(=O)OC)c(C)c2c(=O)n1N (stereo not given)	none (no result: H69AR growth 86K, Lung fibro prol, Calb biofilm kill, HUVEC prolif 384)
Cc1cc(C)c2ccc(C(=O)O)nc2c1O	H69AR growth 86K 38
O=C(CNS(=O)(=O)c1ccc(Br)s1)N1CCC(N2CCCCC2)CC1	none
COCCOC(=O)C1=C(C)N=C2SCCC(=O)N2C1c1ccc(OC(=O)c2ccco2)cc1 (stereo not given)	none (no result: H69AR growth 86K, Lung fibro prol, Calb biofilm kill, HUVEC prolif 384)
CCOc1ccc(NCc2nnc(SCC(=O)Nc3cc(C)on3)n2-c2ccccc2OC)cc1	H69AR growth 86K 12
CC(C)OC(=O)/C(C#N)=C/c1c[nH]c2ccccc12	none (no result: H69AR growth 86K, Lung fibro prol, Calb biofilm kill, HUVEC prolif 384)
CCN(CC)S(=O)(=O)c1ccc(Cl)c(C(=O)Nc2cc(C)nn2-c2ccccc2C(F)(F)F)c1	none (no result: H69AR growth 86K, Lung fibro prol, Calb biofilm kill, HUVEC prolif 384)
Cc1ccc(/C=N/N2C(=S)SC(C)(C)C2N(O)C(=O)Nc2ccc([N+](=O)[O-])cc2)cc1 (stereo not given)	HCT116 bCat-KO 3.7
NC(=O)c1c(NC(=O)c2cc3ccccc3o2)sc2c1CCC2	H69AR growth 86K 24
CC1CCCN(C(=O)c2ccc(S(=O)(=O)N3CCC(c4nc5ccccc5s4)CC3)cc2)C1 (stereo not given)	H69AR growth 86K 32 (no result: HCT116 PTEN-null, HCT116 bCat-KO)
Cc1cc(/C=N/n2cnnc2)c(C)n1-c1ccccc1	none
Cn1cccc1Cc1nnc(SCC(=O)NC2CCCC2)n1-c1ccc(F)cc1	none
CCN(CC)C(=O)Cn1cnc2sc(C(=O)Nc3cc(OC)c(OC)c(OC)c3)c(C)c2c1=O	none
COc1ccc(NCc2nnc(SCC(=O)Nc3nc(-c4ccccc4)cs3)n2-c2ccccc2)cc1	HCT116 PTEN-null 1.8, HCT116 bCat-KO 1.3 (no result: H69AR growth 86K, Lung fibro prol, Calb biofilm kill, HUVEC prolif 384)
CC(C)CCNC(=O)C(c1ccco1)N(C(=O)Cn1nnc2ccccc21)c1ccc2c(c1)OCO2 (stereo not given)	HCT116 PTEN-null 3.3, HCT116 bCat-KO 3.1
COc1cccc(-c2nc(CS(=O)(=O)CC(=O)Nc3c(C)cccc3C)c(C)o2)c1	H69AR growth 86K 14
CCOC(=O)CSc1cc(=O)n(C)c2cc(Cl)ccc12	none
CCOC(=O)c1ccc(-n2c(C)nc3c(cnn3-c3ccc(Cl)cc3)c2=O)cc1	Calb biofilm kill 34
O=C(Nc1nnc(-c2ccccc2Cl)o1)c1nc2ccccc2s1	H69AR growth 86K 28.3
COc1ccc(N(CC(=O)Nc2cccc(N(C)S(C)(=O)=O)c2)S(C)(=O)=O)cc1OC	none
O=C(Cn1c2ccccc2c(=O)c2ccccc21)N/N=C/c1cc([N+](=O)[O-])ccc1N1CCCCCC1	none (no result: H69AR growth 86K, Lung fibro prol, Calb biofilm kill, HUVEC prolif 384)
CN(CCNC(=O)c1cc2c(=O)n(C)c3ccccc3c2n1C)Cc1ccccc1	H69AR growth 86K 37.4, HCT116 PTEN-null 3.3, HCT116 bCat-KO 2.4
CCOC(=O)c1cccc(-n2c(-c3ccc(OC)cc3)nc3nc4ccccc4nc32)c1	none (no result: H69AR growth 86K, Lung fibro prol, Calb biofilm kill, HUVEC prolif 384)
CCCOc1ccccc1NC(=O)c1c(-c2ccccc2)noc1C	Calb biofilm kill 30
CCOC(=O)c1ccc2ncc(C(=O)OCC)c(NCc3ccco3)c2c1	H69AR growth 86K 36
CC(C)(C)C(=O)NC(=S)NNC(=O)c1sc2ccccc2c1Cl	HCT116 bCat-KO 3.0 (no result: H69AR growth 86K, Lung fibro prol, Calb biofilm kill, HUVEC prolif 384)
Cc1ccccc1-c1nsc(SCC(=O)c2ccc(Cl)cc2)n1	none (no result: H69AR growth 86K, Lung fibro prol, Calb biofilm kill, HUVEC prolif 384)
CCOc1cc(C(=O)CSc2nnc(CNc3ccc(Cl)cc3)o2)ccc1NC(=O)CC	H69AR growth 86K 0.2, HUVEC prolif 384 1.7
O=C(Nc1ccccc1[N+](=O)[O-])c1cccnc1Cl	none (no result: H69AR growth 86K, Lung fibro prol, Calb biofilm kill, HUVEC prolif 384)
COC(=O)c1ccc(COc2ccccc2/C=C(\C#N)C(=O)Nc2ccccc2C)cc1	none (no result: H69AR growth 86K, Lung fibro prol, Calb biofilm kill, HUVEC prolif 384)
